{"source": "ChEMBL document CHEMBL4330069", "about": "“Boosting the efficacy of anti-MRSA β-lactam antibiotics via an easily accessible, non-cytotoxic and orally bioavailable FtsZ inhibitor” (Eur J Med Chem, 2019)", "key": {"Staphylococcus aureus [1]": {"test_system": "Staphylococcus aureus", "assay": "Synergistic antibacterial activity against multidrug-resistant Staphylococcus aureus isolate 3267 assessed as fractional Inhibitory concentration index in presence of amoxicillin by broth microdilution assay", "format": "functional"}, "Staphylococcus aureus [2]": {"test_system": "Staphylococcus aureus", "assay": "Synergistic antibacterial activity against multidrug-resistant Staphylococcus aureus isolate 2919 in presence of methicillin by broth microdilution assay", "format": "functional", "in_short": "(§1)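 CLSI broth microdilution on clinical MRSA isolates. MICs were measured for the β-lactam alone, the test agent alone and the two combined. Compounds were dissolved in DMSO, and growth inhibition was scored by eye. FIC index is the sum, over both agents, of MIC in combination divided by MIC alone. An FIC index ≤0.5 was taken as synergy.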"}, "Staphylococcus aureus [3]": {"test_system": "Staphylococcus aureus", "assay": "Antibacterial activity against multidrug-resistant Staphylococcus aureus isolate 3332 by broth microdilution assay", "format": "functional", "in_short": "(§2)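 Broth microdilution MIC per CLSI guidelines against clinical MRSA isolates, for β-lactams and test compound alone and in combination. Compounds were dissolved in DMSO. Growth was read by eye, in duplicate. FIC index = FIC(compound) + FIC(drug); synergy defined as FIC index ≤0.5.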"}, "Staphylococcus aureus [4]": {"test_system": "Staphylococcus aureus", "assay": "Synergistic antibacterial activity against multidrug-resistant Staphylococcus aureus isolate 1749 in presence of cloxacillin by broth microdilution assay", "format": "functional", "in_short": "(§3)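 Clinical MRSA isolate panel; compound and β-lactam tested alone and in combination by CLSI broth microdilution, compounds dissolved in DMSO, growth inhibition scored by eye, run in duplicate. FIC index = FIC(compound) + FIC(drug), each the MIC in combination divided by the MIC alone; an index ≤ 0.5 was called synergy.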"}, "Staphylococcus aureus [5]": {"test_system": "Staphylococcus aureus", "assay": "Synergistic antibacterial activity against multidrug-resistant Staphylococcus aureus isolate 3332 in presence of amoxicillin by broth microdilution assay", "format": "functional", "in_short": "as §1"}, "Staphylococcus aureus [6]": {"test_system": "Staphylococcus aureus", "assay": "Synergistic antibacterial activity against multidrug-resistant Staphylococcus aureus isolate 3411 assessed as fractional Inhibitory concentration index in presence of amoxicillin by broth microdilution assay", "format": "functional"}, "Staphylococcus aureus [7]": {"test_system": "Staphylococcus aureus", "assay": "Synergistic antibacterial activity against multidrug-resistant Staphylococcus aureus isolate 1344 assessed as fractional Inhibitory concentration index in presence of meropenem by broth microdilution assay", "format": "functional", "in_short": "(§4)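 CLSI broth microdilution run on clinical MRSA isolates with each β-lactam alone, the test agent alone, and the two combined; agents dissolved in DMSO. Growth inhibition was read by eye. FIC index = FIC(compound) + FIC(β-lactam), where each FIC is the MIC in combination divided by the MIC alone. An index ≤0.5 was taken as synergy.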"}, "[8]": {"assay": "Selective index, ratio of IC50 for mouse L929 cells to MIC for Staphylococcus aureus ATCC 29213", "in_short": "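Selectivity index calculated as L929 IC50 (μM) divided by S. aureus MIC (μM).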"}, "Staphylococcus aureus [9]": {"test_system": "Staphylococcus aureus", "assay": "Antibacterial activity against multidrug-resistant Staphylococcus aureus isolate 358 by broth microdilution assay", "format": "functional", "in_short": "as §2"}, "Staphylococcus aureus [10]": {"test_system": "Staphylococcus aureus", "assay": "Antibacterial activity against multidrug-resistant Staphylococcus aureus isolate 3267 by broth microdilution assay", "format": "functional", "in_short": "as §2"}, "Staphylococcus aureus [11]": {"test_system": "Staphylococcus aureus", "assay": "Synergistic antibacterial activity against multidrug-resistant Staphylococcus aureus isolate 256 in presence of meropenem by broth microdilution assay", "format": "functional", "in_short": "as §1"}, "Staphylococcus aureus [12]": {"test_system": "Staphylococcus aureus", "assay": "Antibacterial activity against Staphylococcus aureus ATCC 29213 by broth microdilution assay", "format": "functional", "in_short": "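Broth microdilution per CLSI guidelines; compounds dissolved in DMSO; single agents tested; growth inhibition read by eye; run in duplicate (table footnote states at least triplicates).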"}, "Staphylococcus aureus [13]": {"test_system": "Staphylococcus aureus", "assay": "Synergistic antibacterial activity against multidrug-resistant Staphylococcus aureus isolate 417 in presence of cloxacillin by broth microdilution assay", "format": "functional"}, "Staphylococcus aureus [14]": {"test_system": "Staphylococcus aureus", "assay": "Synergistic antibacterial activity against multidrug-resistant Staphylococcus aureus isolate 3580 assessed as fractional Inhibitory concentration index in presence of methicillin by broth microdilution assay", "format": "functional"}, "Staphylococcus aureus [15]": {"test_system": "Staphylococcus aureus", "assay": "Synergistic antibacterial activity against multidrug-resistant Staphylococcus aureus isolate 2973 assessed as fractional Inhibitory concentration index in presence of methicillin by broth microdilution assay", "format": "functional"}, "Staphylococcus aureus [16]": {"test_system": "Staphylococcus aureus", "assay": "Synergistic antibacterial activity against multidrug-resistant Staphylococcus aureus isolate 231 in presence of meropenem by broth microdilution assay", "format": "functional", "in_short": "as §3"}, "Staphylococcus aureus [17]": {"test_system": "Staphylococcus aureus", "assay": "Synergistic antibacterial activity against multidrug-resistant Staphylococcus aureus isolate 1402 assessed as fractional Inhibitory concentration index in presence of amoxicillin by broth microdilution assay", "format": "functional", "in_short": "as §4"}, "Staphylococcus aureus [18]": {"test_system": "Staphylococcus aureus", "assay": "Synergistic antibacterial activity against multidrug-resistant Staphylococcus aureus isolate 231 in presence of methicillin by broth microdilution assay", "format": "functional", "in_short": "as §3"}, "Staphylococcus aureus [19]": {"test_system": "Staphylococcus aureus", "assay": "Synergistic antibacterial activity against multidrug-resistant Staphylococcus aureus isolate 1717 in presence of amoxicillin by broth microdilution assay", "format": "functional", "in_short": "as §3"}, "Staphylococcus aureus [20]": {"test_system": "Staphylococcus aureus", "assay": "Synergistic antibacterial activity against multidrug-resistant Staphylococcus aureus isolate 2490 in presence of cefuroxime by broth microdilution assay", "format": "functional", "in_short": "as §3"}, "Staphylococcus aureus [21]": {"test_system": "Staphylococcus aureus", "assay": "Antibacterial activity against multidrug-resistant Staphylococcus aureus ATCC 43300 infected in BALB/C mouse assessed as mouse survival at 50 mg/kg, ip bid co-administered with 25 mg/kg, ip bid cefuroxime measured on day 4 post infection (reference value: 50%)"}, "Staphylococcus aureus [22]": {"test_system": "Staphylococcus aureus", "assay": "Synergistic antibacterial activity against multidrug-resistant Staphylococcus aureus isolate 2919 assessed as fractional Inhibitory concentration index in presence of methicillin by broth microdilution assay", "format": "functional"}, "Staphylococcus aureus [23]": {"test_system": "Staphylococcus aureus", "assay": "Antibacterial activity against multidrug-resistant Staphylococcus aureus isolate 2516 by broth microdilution assay", "format": "functional", "in_short": "as §2"}, "L929": {"test_system": "L929", "assay": "Cytotoxicity against mouse L929 cells by MTS assay", "format": "cell-based", "in_short": "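MTS assay on L929 mouse fibroblasts; IC50 reported as the average of three independent measurements.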"}, "Staphylococcus aureus [24]": {"test_system": "Staphylococcus aureus", "assay": "Synergistic antibacterial activity against multidrug-resistant Staphylococcus aureus isolate 256 in presence of amoxicillin by broth microdilution assay", "format": "functional", "in_short": "as §1"}, "Staphylococcus aureus [25]": {"test_system": "Staphylococcus aureus", "assay": "Synergistic antibacterial activity against multidrug-resistant Staphylococcus aureus isolate 3267 in presence of meropenem by broth microdilution assay", "format": "functional", "in_short": "as §1"}, "Staphylococcus aureus [26]": {"test_system": "Staphylococcus aureus", "assay": "Synergistic antibacterial activity against multidrug-resistant Staphylococcus aureus isolate 2901 in presence of cloxacillin by broth microdilution assay", "format": "functional", "in_short": "as §1"}, "Staphylococcus aureus [27]": {"test_system": "Staphylococcus aureus", "assay": "Synergistic antibacterial activity against multidrug-resistant Staphylococcus aureus isolate 200 in presence of meropenem by broth microdilution assay", "format": "functional", "in_short": "as §3"}, "Staphylococcus aureus [28]": {"test_system": "Staphylococcus aureus", "assay": "Synergistic antibacterial activity against multidrug-resistant Staphylococcus aureus isolate 200 assessed as fractional Inhibitory concentration index in presence of cefuroxime by broth microdilution assay", "format": "functional", "in_short": "as §4"}, "Staphylococcus aureus [29]": {"test_system": "Staphylococcus aureus", "assay": "Synergistic antibacterial activity against multidrug-resistant Staphylococcus aureus isolate 757 in presence of cloxacillin by broth microdilution assay", "format": "functional"}, "Staphylococcus aureus [30]": {"test_system": "Staphylococcus aureus", "assay": "Synergistic antibacterial activity against multidrug-resistant Staphylococcus aureus isolate 1749 in presence of cefuroxime by broth microdilution assay", "format": "functional", "in_short": "as §3"}, "Staphylococcus aureus [31]": {"test_system": "Staphylococcus aureus", "assay": "Synergistic antibacterial activity against multidrug-resistant Staphylococcus aureus isolate 2490 assessed as fractional Inhibitory concentration index in presence of cefuroxime by broth microdilution assay", "format": "functional", "in_short": "as §4"}, "Staphylococcus aureus [32]": {"test_system": "Staphylococcus aureus", "assay": "Synergistic antibacterial activity against multidrug-resistant Staphylococcus aureus isolate 1136 in presence of cefuroxime by broth microdilution assay", "format": "functional", "in_short": "as §3"}, "Staphylococcus aureus [33]": {"test_system": "Staphylococcus aureus", "assay": "Synergistic antibacterial activity against multidrug-resistant Staphylococcus aureus isolate 200 in presence of cloxacillin by broth microdilution assay", "format": "functional", "in_short": "as §3"}, "Staphylococcus aureus [34]": {"test_system": "Staphylococcus aureus", "assay": "Synergistic antibacterial activity against multidrug-resistant Staphylococcus aureus isolate 3580 in presence of amoxicillin by broth microdilution assay", "format": "functional"}, "Staphylococcus aureus [35]": {"test_system": "Staphylococcus aureus", "assay": "Synergistic antibacterial activity against multidrug-resistant Staphylococcus aureus isolate 2224 assessed as fractional Inhibitory concentration index in presence of cefuroxime by broth microdilution assay", "format": "functional", "in_short": "as §4"}, "Staphylococcus aureus [36]": {"test_system": "Staphylococcus aureus", "assay": "Synergistic antibacterial activity against multidrug-resistant Staphylococcus aureus isolate 2919 in presence of cloxacillin by broth microdilution assay", "format": "functional", "in_short": "as §1"}}, "data": [{"smiles": "CCCCCCCCCNc1ccc(F)c(C(N)=O)c1F", "values": [{"measurement": "fractional inhibitory concentration index (FICI)", "setting": "Staphylococcus aureus [1]", "value": 0.3}, {"measurement": "MIC", "setting": "Staphylococcus aureus [2]", "value": 4, "unit": "µg/mL"}, {"measurement": "MIC", "setting": "Staphylococcus aureus [3]", "value": 16, "unit": "µg/mL"}, {"measurement": "MIC", "setting": "Staphylococcus aureus [4]", "value": 0.5, "unit": "µg/mL"}, {"measurement": "MIC", "setting": "Staphylococcus aureus [5]", "value": 8, "unit": "µg/mL"}, {"measurement": "fractional inhibitory concentration index (FICI)", "setting": "Staphylococcus aureus [6]", "value": 2}, {"measurement": "fractional inhibitory concentration index (FICI)", "setting": "Staphylococcus aureus [7]", "value": 2}, {"measurement": "Selectivity Index", "setting": "[8]", "value": ">32"}, {"measurement": "MIC", "setting": "Staphylococcus aureus [9]", "value": 16, "unit": "µg/mL"}, {"measurement": "MIC", "setting": "Staphylococcus aureus [10]", "value": 1020, "unit": "µg/mL"}, {"measurement": "MIC", "setting": "Staphylococcus aureus [11]", "value": 8, "unit": "µg/mL"}, {"measurement": "MIC", "setting": "Staphylococcus aureus [12]", "value": 3.1, "unit": "µM"}, {"measurement": "MIC", "setting": "Staphylococcus aureus [13]", "value": 2, "unit": "µg/mL"}, {"measurement": "fractional inhibitory concentration index (FICI)", "setting": "Staphylococcus aureus [14]", "value": 0.2}, {"measurement": "fractional inhibitory concentration index (FICI)", "setting": "Staphylococcus aureus [15]", "value": 0.3}, {"measurement": "MIC", "setting": "Staphylococcus aureus [16]", "value": 4, "unit": "µg/mL"}, {"measurement": "fractional inhibitory concentration index (FICI)", "setting": "Staphylococcus aureus [17]", "value": 1}, {"measurement": "MIC", "setting": "Staphylococcus aureus [18]", "value": 4, "unit": "µg/mL"}, {"measurement": "MIC", "setting": "Staphylococcus aureus [19]", "value": 2, "unit": "µg/mL"}, {"measurement": "MIC", "setting": "Staphylococcus aureus [20]", "value": 2, "unit": "µg/mL"}, {"measurement": "Activity", "setting": "Staphylococcus aureus [21]", "value": 100, "unit": "%"}, {"measurement": "fractional inhibitory concentration index (FICI)", "setting": "Staphylococcus aureus [22]", "value": 0.4}, {"measurement": "MIC", "setting": "Staphylococcus aureus [23]", "value": 32, "unit": "µg/mL"}, {"measurement": "IC50", "setting": "L929", "value": "> 100", "unit": "µM"}, {"measurement": "MIC", "setting": "Staphylococcus aureus [24]", "value": 16, "unit": "µg/mL"}, {"measurement": "MIC", "setting": "Staphylococcus aureus [25]", "value": 8, "unit": "µg/mL"}, {"measurement": "MIC", "setting": "Staphylococcus aureus [26]", "value": 0.5, "unit": "µg/mL"}, {"measurement": "MIC", "setting": "Staphylococcus aureus [27]", "value": 8, "unit": "µg/mL"}, {"measurement": "fractional inhibitory concentration index (FICI)", "setting": "Staphylococcus aureus [28]", "value": 1}, {"measurement": "MIC", "setting": "Staphylococcus aureus [29]", "value": 1, "unit": "µg/mL"}, {"measurement": "MIC", "setting": "Staphylococcus aureus [30]", "value": 2, "unit": "µg/mL"}, {"measurement": "fractional inhibitory concentration index (FICI)", "setting": "Staphylococcus aureus [31]", "value": 0.2}, {"measurement": "MIC", "setting": "Staphylococcus aureus [32]", "value": 2, "unit": "µg/mL"}, {"measurement": "MIC", "setting": "Staphylococcus aureus [33]", "value": 1, "unit": "µg/mL"}, {"measurement": "MIC", "setting": "Staphylococcus aureus [34]", "value": 8, "unit": "µg/mL"}, {"measurement": "fractional inhibitory concentration index (FICI)", "setting": "Staphylococcus aureus [35]", "value": 0.3}, {"measurement": "MIC", "setting": "Staphylococcus aureus [36]", "value": 1, "unit": "µg/mL"}]}]}
